# Screening data as filed in PubChem.
# Efflux pump mplx = blocks antifungal efflux pumps in multiplex yeast assay | inhibition, % at 10 µM | S. cerevisiae Candida pump triplex, Nile Red efflux | AID 485275 | 330,000 tested, 0.44% active;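 active means plate passing quality check with inhibition over a set limit, or well fluorescence over plate mean plus 4 SD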;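 further: Nile Red retained in pooled yeast measured as flow cytometry median fluorescence; 0% = buffer negative control and 100% = Enniatin B positive control; higher means more Nile Red kept so more efflux inhibition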
# Mot1-301 SUMO = SUMOylation pathway inhibition by Mot1-301 growth rescue | S. cerevisiae Mot1-301 growth rescue, ATP luminescence, 38.5C; percent above DMSO median, 100 means doubled | growth rescue, % at 18.8 µM | 320,000 tested, 1% active | AID 2716;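 active means every valid replicate shows activation above 250% relative to neutral control wells; inactive means the rest, any valid replicate at or below 250%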;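 further: OY570 slx delta 5 strain wells were the positive control but not used for scaling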
# UCH37 DUB inh = inhibitors of human deubiquitinating enzyme UCH37; Q9Y5K5; purified proteasome/UCH37, Ub-AMC cleavage fluorescence; inhibition, % (test concentration not listed); 330,000 tested, 0.33% active;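 active means mean inhibition over replicate wells above about 20%, limit read from the data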;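 further: 0% = compound-free wells with enzyme and 100% = wells lacking proteasome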
# Target sequence (Q9Y5K5 whole entry, looked up): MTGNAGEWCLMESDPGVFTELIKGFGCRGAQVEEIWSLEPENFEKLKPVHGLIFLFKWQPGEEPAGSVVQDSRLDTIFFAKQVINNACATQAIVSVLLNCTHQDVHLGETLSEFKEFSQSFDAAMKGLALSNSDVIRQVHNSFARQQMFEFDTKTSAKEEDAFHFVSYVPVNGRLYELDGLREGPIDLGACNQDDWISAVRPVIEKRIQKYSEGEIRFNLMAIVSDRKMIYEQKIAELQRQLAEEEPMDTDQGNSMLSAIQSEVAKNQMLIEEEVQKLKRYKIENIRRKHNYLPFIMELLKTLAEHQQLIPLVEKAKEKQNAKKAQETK
#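 assay system = human UCH37 enzyme supplied as purified proteasome complex | amount = proteasome at 0.15 nM in the dispensed enzyme solution | schedule = 30 min compound-proteasome preincubation then 25 min substrate reaction, room temperature | measured by = fluorescence, ex 355 nm, em 460 nm | benchmarks = no-proteasome wells (full inhibition) and compound-free wells (no inhibition)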
# ARNT-TACC3 inh = disrupts binding between human ARNT and TACC3; AID 623870; 390,000 tested, 0.66% active; Q9Y6A5; inhibition, % at 9.99 µM; AlphaScreen His-ARNT PAS-B/GST-TACC3 binding, luminescence; TACC3 fragment carries E629A point mutation;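 active means mean inhibition of replicates at least 50% and at least half of replicates each reaching 50%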;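 further: 0% = complete ARNT plus TACC3 wells and 100% = ARNT alone without TACC3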
# cardiac RTF act = increases calcium sensitivity of human cardiac regulated thin filaments. IANBD-labeled TnC RTF fluorescence at EC20 calcium; 0% EC20 calcium, 100% full calcium. activation, % at 7.2 µM. P19429+P45379. 340,000 tested, 0.24% active;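 active means activation above the mean over all tested compounds plus 3 SD, cut at about 30% in these data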;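 further: rise in fluorescence read as greater calcium sensitivity of cardiac thin filaments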
# Cardiac RTF inh = cardiac RTF calcium desensitization; 340,000 tested, 0.12% active; AID 493244; P19429+P45379; inhibition, % at 7.15 µM; IANBD-labeled cardiac RTF, Ca2+ fluorescence;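 active means inhibition above the mean inhibition of all tested compounds plus 3 SD, cut at about 17% in these data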;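 further: assay run at fixed EC70 calcium of 1.6 mM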
# * hit, by the source's call; i = inactive; · = no result given; + = active, no number. This is a sample that favours compounds with a hit; in the whole collection about 2.1% have one here.
SMILES,Efflux pump mplx,Mot1-301 SUMO,UCH37 DUB inh,ARNT-TACC3 inh,cardiac RTF act,Cardiac RTF inh
CS(=O)(=O)N(CC(=O)NN=Cc1cccs1)c1cccc(Cl)c1Cl,·,·,3,·,·,·
Nc1cc(N2CCCC2)c(Cl)cc1[N+](=O)[O-],0,307*,-2,8,0,11
Cc1ccc(Cl)c(OCCN2CCc3ccccc3C2)c1,0,323*,1,-4,4,3
CC(Oc1ccc2cc(-c3ccccc3)c(=O)oc2c1)C(=O)NCC1CCC(C(=O)O)CC1 (stereo not drawn),0,743*,i,11,9,-2
O=[N+]([O-])c1ccc(NN=Cc2cccc(O)c2)cc1,·,·,0,·,·,·
COC(=O)c1cccc(/C=N/NC(N)=S)c1O,0,9,·,67*,4,-2
COc1cc2cccc(OC)c(=O)c2c(OC)c1OC,0,757*,3,-18,-2,-5
CCC1=C(OC(=O)N(CC)CC)N2C(=O)OC(=NCC3CC3)[C@]2(Cc2ccccc2)[C@H]2C1=CC[C@H]1C(=O)N(C)C(=O)[C@H]12,0,-31,2,6,-2,-17
CCC(=O)Nc1ccc(C(C)=NNC(=O)c2c(-c3ccccc3Cl)noc2C)cc1,·,·,1,·,·,·
CCN1C(=O)/C(=C/C=C2/SCCN2C)SC1=S,0,10,8,4,136*,-128
S=C(Nc1ccc2nc(-c3ccccn3)c(-c3ccccn3)nc2c1)N1CCCCCC1,1,12,2,8,-3,5
O=C(N/N=C/c1ccccn1)c1cccc(NC(=O)c2ccccc2Cl)c1,0,10,·,63*,-1,2
O=C(Cc1ccc([N+](=O)[O-])cc1)NN=Cc1ccco1,·,·,1,·,·,·
CC1=NNC(=O)C1CC(=O)NN=Cc1ccncc1 (stereo not drawn),·,·,-1,·,·,·
CC1=CC(=C2C(=O)c3ccccc3C2=O)C=C(C)O1,0,2,7,-2,-5,13
CCN(CC)c1ccc2c(c1)OC(N)=C(C#N)C2c1cccnc1 (stereo not drawn),0,-10,5,·,157*,-197
O=C(CCC(=O)Nc1ccc(F)cc1)NN=Cc1ccc(Br)cc1,·,·,3,·,·,·
COc1ccc2c(c1)[C@H]1[C@H](CO2)[C@H](c2ccccc2)[C@]2(C)C(=O)Nc3ccc(Cl)cc3C(=O)N12,·,·,-2,1,-3,-5
Cc1ccc(NS(=O)(=O)c2cccc(C(=O)NN=Cc3c(C)nn(-c4ccccc4)c3N3CCCC3)c2)c(C)c1,·,·,-81,·,·,·
Cc1cc[n+](C(C)C(=O)c2ccc(Cl)cc2)cc1 (stereo not drawn),0,-6,5,56*,-4,2
Cc1cc(=O)[nH]c(NN=Cc2ccc(Cl)cc2Cl)n1,·,·,-22,·,·,·
CCOC(=O)N1CCN(Cc2nc(CC3CC3)no2)CC1,0,1,0,-5,-5,0
COC(=O)NN=Cc1cc(Cl)c(OCc2ccccc2F)c(OC)c1,·,·,8,·,·,·
Cc1ccc([N+](=O)[O-])cc1N/C=C1\CCCCC1=O,0,+,4,1,2,-9
CC(C)NC(=S)N/N=C/c1cc(Br)ccc1O,0,12,·,53*,7,-3
SMILES,Efflux pump mplx,Mot1-301 SUMO,UCH37 DUB inh,ARNT-TACC3 inh,cardiac RTF act,Cardiac RTF inh
C=CCN1C(=O)C(=Nn2cnnc2)c2ccccc21,·,·,0,·,·,·
C=CCn1c(CNc2ccccc2)nnc1SCC(=O)N/N=C/c1ccccc1O,0,11,·,+,-5,7
COc1cc([N+](=O)[O-])cc(/C=N/NC(=O)Cn2cncn2)c1O,0,-9,·,61*,4,-11
O=C(ON=C1CCS(=O)(=O)c2sccc21)C1CC1,·,·,-1,·,·,·
CC1(C)CC(=O)/C(=C(\O)CCCN2C(=O)c3ccccc3C2=O)C(=NC(C)(C)C)C1,·,·,1,·,·,·
Cc1cccc(C(=O)N/N=C/c2ccccn2)c1,0,-22,·,54*,0,4
CCOc1cc(/C=C(/C#N)c2nc3ccccc3[nH]2)ccc1OCc1ccc(C(=O)O)o1,0,-1,·,59*,-7,-5
CN1C(=O)N(C)C2(c3ccccc3)Nn3c(sc(=Cc4ccco4)c3=O)=NC12c1ccccc1 (stereo not drawn),·,·,0,·,·,·
CC(CC(=O)Nc1ccccc1Cl)=NNC(=O)C(=O)NCCO,·,·,2,·,·,·
COC(=O)C1=COC(C)C2CN3CCc4c([nH]c5ccccc45)C3CC12 (stereo not drawn),0,11,-2,20,35*,-33
COc1ccc(NC(=S)NCCCn2ccnc2)cc1,0,50,-2,+,3,5
CCOC(=O)c1cnc(Cc2ccccc2)[nH]c1=O,0,-5,1,-14,0,-12
O=C(CN1C(=O)CSc2ccccc21)NN=Cc1ccco1,·,·,2,·,·,·
COc1cccc(C=NNc2ncnc3scc(-c4ccccc4)c23)c1OC,·,·,7,·,·,·
COCC(=O)N/N=C\c1ccc(OC/C=C/c2ccccc2)c(OC)c1,0,-17,·,16,-2,-2
Cc1ccc2nc(Cl)c(/C=N/Nc3nc(C)cc(C)n3)c(=O)n2c1,-1,·,·,46*,12,-3
COc1ccc(C2=NOC(C)(c3nnc(Cc4ccccc4)o3)C2)cc1 (stereo not drawn),·,-12,29*,3,-4,-1
Cn1c(=O)[nH]c(=O)c2c1nc(N1CCCCCC1)n2Cc1cccc2ccccc12,0,·,32*,-5,-1,8
COc1ccc(CN=Cc2[nH]c3ccc(Br)c(Cl)c3c2O)cc1,0,36,4,·,10,-18
NC(=S)NN=C1CCCCCCCCCC1,·,·,·,33*,-6,5
CCCCN(C(=O)COC(=O)COc1c(C)cc(C)cc1C)c1c(N)n(CCC)c(=O)[nH]c1=O,0,287*,1,-4,-2,-12
CC1=CC(=O)C(C(C)C)=CC1=NOC(=O)c1cccc([N+](=O)[O-])c1,·,·,6,·,·,·
O=C(/C=C/c1ccccc1)Oc1cccc2cccnc12,0,-15,4,47*,4,3
c1n[nH]c(NC2=NCCC2)n1,0,5,5,61*,4,-10
COc1cccc(C=NNC(=O)c2c(C)nc3ccc(Br)cn23)c1O,·,·,46*,·,·,·
SMILES,Efflux pump mplx,Mot1-301 SUMO,UCH37 DUB inh,ARNT-TACC3 inh,cardiac RTF act,Cardiac RTF inh
C[C@H](CO)N1C[C@H](C)[C@@H](CN(C)C(=O)Nc2ccc3c(c2)OCO3)Oc2ccc(N(C)C)cc2C1=O,·,·,·,10*,·,·
Cc1n[nH]c(=O)nc1NN=Cc1ccc(O)c([N+](=O)[O-])c1,·,·,21*,·,·,·
NC(=NO)c1ccc(NC(=O)c2ccc(Br)o2)cc1,·,·,6,·,·,·
O=c1[nH]n2c(=O)c3c([nH]c2c1N=Nc1cccc(Cl)c1)CCC3,0,-2,18,40,-8,3
Cc1cc(=O)[nH]c(N/N=C/c2cccs2)n1,0,5,·,31,-2,8
COCCn1c(N)c(C(=O)NCC2CCCO2)c2nc3ccccc3nc21 (stereo not drawn),0,·,i,-16,6,-1
COc1ccccc1N1CCN(N=C/C=C/c2ccccc2[N+](=O)[O-])CC1,·,·,5,·,·,·
